Results taken from ChEMBL document CHEMBL1153265, “Quinolines as a novel structural class of potent and selective PDE4 inhibitors: optimisation for oral administration” (Bioorg Med Chem Lett, 2009).
pIC50: −log10 of the molar value. ≈ marks a conversion by molar mass, not a printed value.

Tests used:
[1] = target: 3',5'-cyclic-AMP phosphodiesterase 4B (Homo sapiens, UniProt Q07343); assay: Inhibition of human recombinant PDE4B by scintillation proximity assay
[2] = Solubility of the compound; type: physicochemical
[3] = Selectivity for human recombinant PDE4B over bovine aorta PDE3; type: tissue-based
Summary of the method: (§1)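 Catalytic activity of human recombinant PDE4B, PDE3 purified from bovine aorta and human recombinant PDE5 was measured by scintillation proximity assay in 96-well format. Selectivity compares inhibition of PDE4B with inhibition of the other enzyme.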

Homo sapiens = species on record: Homo sapiens; assay: Selectivity for human recombinant PDE4B over human recombinant PDE5; summary of the method: as §1
Blood = assay: Inhibition of LPS-induced TNFalpha production in human whole blood; type: functional, tissue-based
[4] = Oral bioavailability in Sprague-Dawley CD rat at 1 mg/kg; type: ADME, organism-based; conditions: in vivo
Summary of the method: (§2)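 Male CD Sprague rats, each compound given intravenously and orally at 1 mg/kg. Pharmacokinetic parameters derived from both routes.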

[5] = Half life in Sprague-Dawley CD rat at 1 mg/kg, iv and 1 mg/kg, po; type: ADME, organism-based; conditions: in vivo; summary of the method: as §2
[6] = Clearance in Sprague-Dawley CD rat at 1 mg/kg, iv and 1 mg/kg, po; type: ADME, organism-based; conditions: in vivo; summary of the method: as §2
[7] = Selectivity for human recombinant PDE4B over PDE1
[8] = Selectivity for human recombinant PDE4B over PDE2
[9] = Selectivity for human recombinant PDE4B over PDE6
[10] = Selectivity for human recombinant PDE4B over PDE7
[11] = AUC in Sprague-Dawley CD rat at 1 mg/kg, po; type: ADME, organism-based; design: dose 1 mg/kg, route oral; conditions: plasma; summary of the method: as §2

Chain of 3',5'-cyclic-AMP phosphodiesterase 4B (Q07343 whole entry): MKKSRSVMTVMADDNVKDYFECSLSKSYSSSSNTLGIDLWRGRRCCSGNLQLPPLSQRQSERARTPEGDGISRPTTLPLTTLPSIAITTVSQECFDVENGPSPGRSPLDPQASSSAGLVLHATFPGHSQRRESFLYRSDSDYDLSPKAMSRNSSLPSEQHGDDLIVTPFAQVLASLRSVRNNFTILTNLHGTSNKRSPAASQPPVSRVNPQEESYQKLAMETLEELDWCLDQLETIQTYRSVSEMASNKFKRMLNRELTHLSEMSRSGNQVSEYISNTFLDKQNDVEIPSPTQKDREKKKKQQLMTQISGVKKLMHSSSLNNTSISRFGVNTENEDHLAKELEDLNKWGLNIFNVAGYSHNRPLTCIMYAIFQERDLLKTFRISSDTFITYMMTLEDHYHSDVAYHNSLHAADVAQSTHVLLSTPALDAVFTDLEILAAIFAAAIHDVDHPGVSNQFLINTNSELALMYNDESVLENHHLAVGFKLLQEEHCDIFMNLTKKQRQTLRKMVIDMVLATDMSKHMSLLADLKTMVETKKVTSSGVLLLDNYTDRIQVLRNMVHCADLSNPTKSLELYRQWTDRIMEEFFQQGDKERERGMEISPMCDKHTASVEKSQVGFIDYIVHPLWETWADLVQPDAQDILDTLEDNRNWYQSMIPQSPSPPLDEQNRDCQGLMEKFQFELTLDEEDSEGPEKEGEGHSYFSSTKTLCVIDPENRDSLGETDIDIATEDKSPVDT

Structure (SMILES): COc1cccc(Nc2cc(C(N)=O)nc3ccc(S(C)(=O)=O)cc23)c1
- pIC50 [1]: 5.10

Structure (SMILES): COc1cccc(Nc2c(C(N)=O)cnc3ccc(S(=O)(=O)c4ccccc4)cc23)c1
- pIC50 [1]: 8.80

Structure (SMILES): CN(c1cccc(Cl)c1)c1c(C(N)=O)cnc2ccc(S(C)(=O)=O)cc12
- pIC50 [1]: 6.00

Structure (SMILES): CS(=O)(=O)c1ccc2ncc(C(N)=O)c(Nc3cccc(O)c3)c2c1
- pIC50 [1]: 7.00
- solubility [2]: 30 µg/mL (≈ 83.9 µM)
- fold change (FC) [3]: > 300
- fold change (FC) (Homo sapiens): > 300

Structure (SMILES): Cc1cc(S(C)(=O)=O)cc2c(Nc3cccc(C#N)c3)c(C(N)=O)cnc12
- pIC50 (Blood): 7.60
- bioavailability [4]: 27%
- half-life [5]: 2.3 h
- clearance [6]: 19 mL/min/kg
- solubility [2]: 18 µg/mL (≈ 47.3 µM)
- fold change (FC) [7]: > 100
- fold change (FC) [8]: > 100
- fold change (FC) [9]: > 100
- fold change (FC) [10]: > 100

Structure (SMILES): COc1cccc(Nc2c(C#N)cnc3ccc(S(C)(=O)=O)cc23)c1
- pIC50 [1]: 6.30

Structure (SMILES): CS(=O)(=O)c1ccc2ncc(C(N)=O)c(N)c2c1
- pIC50 [1]: < 4.50

Structure (SMILES): COc1cccc(Nc2c(-c3nnc(C)o3)cnc3ccc(S(C)(=O)=O)cc23)c1
- pIC50 [1]: 4.70

Structure (SMILES): COc1cc(Nc2c(C(N)=O)cnc3c(C)cc(S(C)(=O)=O)cc23)ccc1F
- pIC50 [1]: 9.50
- pIC50 (Blood): 8.10
- bioavailability [4]: 82%
- half-life [5]: 1.6 h
- clearance [6]: 16 mL/min/kg
- solubility [2]: 5 µg/mL (≈ 12.4 µM)
- AUC [11]: 770 ng·h/mL
- fold change (FC) [7]: > 100
- fold change (FC) [8]: > 100
- fold change (FC) [9]: > 100
- fold change (FC) [10]: > 100

Structure (SMILES): COc1cc(Nc2c(C(N)=O)cnc3ccc(S(C)(=O)=O)cc23)ccc1F
- pIC50 [1]: 7.50
- pIC50 (Blood): 6.80
- bioavailability [4]: 65%
- half-life [5]: 1.9 h
- clearance [6]: 21 mL/min/kg
- solubility [2]: 4 µg/mL (≈ 10.3 µM)
- AUC [11]: 530 ng·h/mL

Structure (SMILES): O=C(Nc1c(Cl)cncc1Cl)c1ccc(OC(F)F)c(OCC2CC2)c1 [ROFLUMILAST]
- pIC50 (Blood): 7.70
- fold change (FC) [3]: > 300
- fold change (FC) (Homo sapiens): > 300

Structure (SMILES): CCc1cc(S(C)(=O)=O)cc2c(Nc3ccc(F)c(OC)c3)c(C(N)=O)cnc12
- pIC50 (Blood): 7.90

Structure (SMILES): COc1cc(Nc2c(C(N)=O)cnc3c(OC)cc(S(C)(=O)=O)cc23)ccc1F
- pIC50 [1]: 8.30
- pIC50 (Blood): 6.60
- AUC [11]: 81 ng·h/mL

Structure (SMILES): CS(=O)(=O)c1ccc2ncc(C(N)=O)c(Oc3cccc(Cl)c3)c2c1
- pIC50 [1]: 5.50

Structure (SMILES): CS(=O)(=O)c1ccc2ncc(C(N)=O)c(Nc3cccc(Cl)c3F)c2c1
- pIC50 [1]: 8.20
- pIC50 (Blood): 6.60
- bioavailability [4]: 47%
- half-life [5]: 2 h
- clearance [6]: 13 mL/min/kg
- solubility [2]: 12 µg/mL (≈ 30.5 µM)

Structure (SMILES): COc1cc(Nc2c(C(N)=O)cnc3c(F)cc(S(C)(=O)=O)cc23)ccc1F
- pIC50 (Blood): 7.80

Structure (SMILES): CS(=O)(=O)c1ccc2ncc(C(N)=O)c(Nc3cccc(C#N)c3)c2c1
- pIC50 [1]: 7.70
- pIC50 (Blood): 6.50
- bioavailability [4]: 23%
- half-life [5]: 0.9 h
- clearance [6]: 16 mL/min/kg

Structure (SMILES): COc1cccc(Nc2c(C(=O)O)cnc3ccc(S(=O)(=O)c4ccccc4)cc23)c1
- pIC50 [1]: 4.90

Structure (SMILES): CS(=O)(=O)c1ccc2ncc(C(N)=O)c(Nc3cccc4c3CCO4)c2c1
- pIC50 [1]: 8.60
- pIC50 (Blood): 7.60
- bioavailability [4]: 38%
- half-life [5]: 1.7 h
- clearance [6]: 38 mL/min/kg
- solubility [2]: 43 µg/mL (≈ 112 µM)

Structure (SMILES): CNC(=O)c1cnc2ccc(S(C)(=O)=O)cc2c1Nc1cccc(OC)c1
- pIC50 [1]: 5.50

Structure (SMILES): COc1cccc(Nc2c(-c3nc(C)no3)cnc3ccc(S(C)(=O)=O)cc23)c1
- pIC50 [1]: 4.80

Structure (SMILES): CS(=O)(=O)c1ccc2ncc(C(N)=O)c(NC3CCOCC3)c2c1
- pIC50 [1]: < 4.50

Structure (SMILES): CS(=O)(=O)c1ccc2ncc(C(N)=O)c(Nc3cccc(Cl)c3)c2c1
- pIC50 [1]: 7.80
- pIC50 (Blood): 6.60
- solubility [2]: 2 µg/mL (≈ 5.32 µM)

Structure (SMILES): COc1cc(Nc2c(C(N)=O)cnc3c(Cl)cc(S(C)(=O)=O)cc23)ccc1F
- pIC50 (Blood): 8.10
- AUC [11]: 16 ng·h/mL

Structure (SMILES): CS(=O)(=O)c1ccc2ncc(C(N)=O)c(Nc3cccc(C(=O)O)c3)c2c1
- pIC50 [1]: 5.30

Structure (SMILES): CS(=O)(=O)c1ccc2ncc(C(N)=O)c(Nc3cccc(CN)c3)c2c1
- pIC50 [1]: 7.10
- pIC50 (Blood): 5.90

Structure (SMILES): COc1cccc(Nc2c(CN)cnc3ccc(S(=O)(=O)c4ccccc4)cc23)c1
- pIC50 [1]: 6.60

Structure (SMILES): CS(=O)(=O)c1ccc2ncc(C(N)=O)c(Sc3cccc(Cl)c3)c2c1
- pIC50 [1]: 4.70

Structure (SMILES): CS(=O)(=O)c1ccc2ncc(C(N)=O)c(Nc3cccnc3)c2c1
- pIC50 [1]: 7.00
- pIC50 (Blood): 5.70

Structure (SMILES): COc1cccc(Nc2c(C(N)=O)cnc3ccc(S(C)(=O)=O)cc23)c1
- bioavailability [4]: 10%
- half-life [5]: 1.1 h
- clearance [6]: 10 mL/min/kg
- solubility [2]: 5 µg/mL (≈ 13.5 µM)
